The results in this text go back to ChEMBL document CHEMBL4043182, “On the synthesis of quinone-based BODIPY hybrids: New insights on antitumor activity and mechanism of action in cancer cells” (Bioorg Med Chem Lett, 2017).

The source made the active and inactive calls. The rule behind the calls is not given here.

For data set [1], the system named is PC-3. Nature of the data set: Induction of oxidative stress in human PC3 cells assessed as total GSSG levels at 5 uM treated 24 hrs post NAC addition measured after 24 hrs by spectrophotometric analysis (reference value: 1.11 +/- 0.12 microg/mg). The format is functional. Put shortly:
(§1)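 Cells were pretreated 24 h with 5 mM NAC, then exposed 24 h to test compound at 5 µM. Controls received 0.1% DMSO. Extracts were prepared by sonication and HClO4 precipitation, then neutralized with KOH. Total glutathione was read by DTNB/glutathione reductase/NADPH rate at 412 nm. GSSG was measured after 4-vinylpyridine (0.1%, 1 h, RT) and GSH derived by difference. Values are normalized to protein, triplicates, three independent runs.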

In the next data set the test system is SF-295. Briefly: Induction of lipid peroxidation in human SF295 cells assessed as increase in MDA levels at 2.5 to 10 uM after 24 hrs in absence of NAC by TBARS assay. The format is functional, cell-based. Summed up:
(§2)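 TBARS: cells were exposed 24 h, with or without 24 h prior 5 mM NAC, and lysed in Tris-HCl. Lysate was heated with TCA/0.25 M HCl and 6.7 mg/mL TBA for 15 min at 100 °C, centrifuged, and read at 532 nm. Hydrolyzed tetramethoxypropane served as standard, with values normalized to protein. H2O2 (10 µM) was the positive control. Three independent experiments in triplicate; ANOVA/Tukey.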

Data set [2] has as its system L929. Briefly: Induction of lipid peroxidation in mouse L929 cells assessed as increase in MDA levels at 2.5 to 10 uM after 24 hrs in absence of NAC by TBARS assay. The format is cell-based. The conditions noted are these: l929, 24 h. Put shortly:
as §2

Data set [3] concerns PC-3. Nature of the data set: Induction of oxidative stress in human PC3 cells assessed as total intracellular thiol levels at 5 uM treated 24 hrs post NAC addition measured after 24 hrs by spectrophotometric analysis (reference value: 4.23 +/- 0.75 microg/mg). The format is functional. Summed up:
as §1

The test system of data set [4] is L929. Nature of the data set: Induction of oxidative stress in mouse L929 cells assessed as total intracellular thiol levels at 5 uM after 24 hrs by spectrophotometric analysis (reference value: 4.87 +/- 0.25 microg/mg). The format is cell-based. The conditions noted are these: l929, 24 h.
Data set [5] has as its system L929. Briefly: Induction of oxidative stress in mouse L929 cells assessed as total GSSG levels at 5 uM treated 24 hrs post NAC addition measured after 24 hrs by spectrophotometric analysis (reference value: 1.05 +/- 0.33 microg/mg). The format is cell-based. The conditions noted are these: l929, 24 h.
Data set [6] deals with PC-3. Nature of the data set: Cytotoxicity against human PC3 cells after 24 hrs in presence of GSH-OEt by MTT assay. The format is functional, cell-based. The conditions noted are these: PC-3, 24 h. Summed up: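 24 h MTT exposure (0.04–40.92 µM in 0.1% DMSO), with or without co-treatment with GSH ethyl ester (15 mM) to gauge the ROS contribution. MTT was 0.5 mg/mL for 3 h, with formazan dissolved in DMSO and absorbance at 595 nm expressed as % of control. Triplicate, repeated at least three times.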
For orientation: Tetrazolium dyes change colour on reduction, which living cells bring about.

In the case of `CC1(C)OC2=C(C(=O)C(=O)c3ccccc32)C1n1cc(CNC2=[N+]3C(=C(c4ccccc4)c4ccc(Cl)n4[B-]3(F)F)C=C2)nn1` (configuration not stated), the Activity in the data set on PC-3 [1] is 1.07 µg/mg; with L929 [2], “Toxic”; in the data set with PC-3 [3], 4.26 µg/mg; with L929 [4], 3.5 µg/mg; with L929 [5], 1.24 µg/mg. In addition, the result in the data set with SF-295 was Active. For the same compound, the IC50 (commonly the concentration that gives 50% inhibition) in the data set on PC-3 [6] was 15.8 µM.
